Experimental data: ChEMBL document CHEMBL3751740, “New MKLP-2 inhibitors in the paprotrain series: Design, synthesis and biological evaluations” (Bioorg Med Chem, 2016)

Legend:
[1] = target: T1, Kinesin-1 heavy chain (Homo sapiens) (UniProt P33176); test: Inhibition of porcine brain microtubule-stimulated human recombinant GST-tagged Kif5B ATPase activity at 1 mM by microplate reader in presence of Mg2+ ATP relative to control
T1 sequence (whole entry): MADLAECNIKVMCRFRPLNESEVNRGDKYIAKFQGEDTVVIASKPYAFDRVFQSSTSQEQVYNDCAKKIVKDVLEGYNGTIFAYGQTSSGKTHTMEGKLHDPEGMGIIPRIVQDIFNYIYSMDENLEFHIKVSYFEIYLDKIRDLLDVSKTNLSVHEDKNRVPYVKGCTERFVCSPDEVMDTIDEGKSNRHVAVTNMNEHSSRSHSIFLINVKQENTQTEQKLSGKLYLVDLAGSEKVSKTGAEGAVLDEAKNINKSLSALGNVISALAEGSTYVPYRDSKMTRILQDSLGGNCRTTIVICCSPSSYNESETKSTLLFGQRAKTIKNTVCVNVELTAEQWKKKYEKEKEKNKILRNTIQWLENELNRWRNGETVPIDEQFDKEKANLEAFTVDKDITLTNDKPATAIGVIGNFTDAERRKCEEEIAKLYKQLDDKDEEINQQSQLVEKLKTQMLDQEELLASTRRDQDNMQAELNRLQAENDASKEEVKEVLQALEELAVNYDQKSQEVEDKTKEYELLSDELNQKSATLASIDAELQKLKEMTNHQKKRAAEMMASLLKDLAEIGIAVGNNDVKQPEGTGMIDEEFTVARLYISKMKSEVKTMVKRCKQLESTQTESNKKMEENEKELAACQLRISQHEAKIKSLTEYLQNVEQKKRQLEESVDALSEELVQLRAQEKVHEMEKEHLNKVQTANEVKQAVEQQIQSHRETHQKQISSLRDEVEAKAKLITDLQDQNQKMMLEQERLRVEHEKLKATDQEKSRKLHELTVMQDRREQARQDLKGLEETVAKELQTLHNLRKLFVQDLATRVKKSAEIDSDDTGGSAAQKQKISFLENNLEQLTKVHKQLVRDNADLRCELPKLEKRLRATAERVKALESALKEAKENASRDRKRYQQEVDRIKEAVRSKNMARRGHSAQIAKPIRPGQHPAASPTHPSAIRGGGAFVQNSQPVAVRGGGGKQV
Summary of the method: (§1)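 Motor domain at 15 µM final, in 7.5 mM PIPES-NaOH pH 7.0 with […], 10 µM Taxol, ELIPA 1 and 2 reagents and 1.25 mg/mL microtubules. AMP-PNP, a slowly hydrolysable ATP analog and general ATPase inhibitor, tested at 1 mM. Reaction started with 1 mM Mg2+ATP at 22 °C and read kinetically at 360 nm. Run in triplicate.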

[2] = target: T2, Kinesin-like protein KIF3C (Homo sapiens) (UniProt O14782); test: Inhibition of porcine brain microtubule-stimulated human recombinant GST-tagged KIF3C ATPase activity at 1 mM by microplate reader in presence of Mg2+ ATP relative to control; summary of the method: as §1
T2 sequence (whole entry): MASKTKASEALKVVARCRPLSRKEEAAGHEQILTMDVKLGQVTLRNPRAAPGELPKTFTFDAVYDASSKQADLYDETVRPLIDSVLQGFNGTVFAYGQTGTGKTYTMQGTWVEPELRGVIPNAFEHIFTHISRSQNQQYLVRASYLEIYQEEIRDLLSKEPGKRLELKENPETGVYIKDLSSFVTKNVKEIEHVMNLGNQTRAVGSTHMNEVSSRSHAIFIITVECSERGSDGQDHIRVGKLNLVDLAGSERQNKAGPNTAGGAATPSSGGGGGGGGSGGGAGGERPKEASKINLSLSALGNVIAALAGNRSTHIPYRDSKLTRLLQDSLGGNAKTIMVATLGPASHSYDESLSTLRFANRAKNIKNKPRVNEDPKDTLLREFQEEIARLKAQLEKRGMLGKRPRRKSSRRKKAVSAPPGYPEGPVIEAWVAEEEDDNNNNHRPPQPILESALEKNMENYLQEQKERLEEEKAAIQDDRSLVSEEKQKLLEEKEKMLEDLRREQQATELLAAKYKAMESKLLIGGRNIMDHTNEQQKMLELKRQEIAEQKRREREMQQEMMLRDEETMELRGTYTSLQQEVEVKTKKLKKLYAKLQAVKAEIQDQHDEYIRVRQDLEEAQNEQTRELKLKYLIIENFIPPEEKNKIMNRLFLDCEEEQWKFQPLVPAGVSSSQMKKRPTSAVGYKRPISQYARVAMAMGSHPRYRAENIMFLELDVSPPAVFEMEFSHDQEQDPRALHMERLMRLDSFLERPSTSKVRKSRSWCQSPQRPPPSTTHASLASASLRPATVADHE

MDA-MB-231 = test: Growth inhibition of human MDA-MB-231 cells incubated for 4 days by WST-1 assay; type: functional; settings: MDA-MB-231, 96 h
Summary of the method: (§2)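 Cells were kept at 37 °C under 5% CO2 and plated on day 0 at 500–5000 cells/well. On day 1 they received ten concentrations from 0.0025 to 50 µM (final), in triplicate. On day 4 WST-1 was added, followed by 30 min–4 h incubation and absorbance at 450 nm. GI50 is the concentration killing 50% of cells.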

A549 = test: Growth inhibition of human A549 cells incubated for 4 days by WST-1 assay; type: functional; settings: A549, 96 h; summary of the method: as §2
NCI-H460 = test: Growth inhibition of human NCI-H460 cells incubated for 4 days by WST-1 assay; type: functional; settings: NCI-H460, 96 h; summary of the method: as §2
HT-29 = test: Growth inhibition of human HT-29 cells incubated for 4 days by WST-1 assay; type: functional; settings: HT-29, 96 h; summary of the method: as §2
[3] = Growth inhibition of human HCT116 cells incubated for 4 days by WST-1 assay; type: functional; settings: HCT-116, 96 h; summary of the method: as §2

| Compound | inhibition [1] [%] | inhibition [2] [%] | GI50 (MDA-MB-231) [µM] | GI50 (A549) [µM] | GI50 (NCI-H460) [µM] | GI50 (HT-29) [µM] | GI50 [3] [µM] |
| --- | --- | --- | --- | --- | --- | --- | --- |
| Nc1ncnc2c1ncn2[C@@H]1O[C@H](COP(=O)(O)OP(=O)(O)NP(=O)(O)O)[C@@H](O)[C@H]1O | > 30 | > 30 | – | – | – | – | – |
| COc1ccc2[nH]cc(/C(C#N)=C/c3cccnc3)c2c1 | – | – | 16.8 | 9.4 | 8.2 | 26.2 | 32.2 |
